In brackets after ≈: the same amount, converted by molar mass.
What was measured:
Format in all cases: functional
Enterococcus faecalis [1] = experiment: Antibacterial activity against Enterococcus faecalis 14-1 after 18 to 24 hrs
Procedure, shortened: (§1)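 MIC by standard NCCLS reference procedure (M100-S11); lowest concentration of compound inhibiting visible bacterial growth after incubation at 35 °C for 18–24 h, read as complete inhibition of growth. Ciprofloxacin, levofloxacin and moxifloxacin run alongside as reference agents.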

Klebsiella pneumoniae [2] = experiment: Antibacterial activity against Klebsiella pneumoniae 14-2 after 18 to 24 hrs; procedure, shortened: as §1
Klebsiella pneumoniae [3] = experiment: Antibacterial activity against Klebsiella pneumoniae 14-4 after 18 to 24 hrs; procedure, shortened: as §1
Pseudomonas aeruginosa [4] = experiment: Antibacterial activity against Pseudomonas aeruginosa ATCC 27853 after 18 to 24 hrs; procedure, shortened: as §1
[5] = test system: Staphylococcus epidermidis; experiment: Antibacterial activity against methicillin-resistant Staphylococcus epidermidis 14-22 after 18 to 24 hrs
Klebsiella pneumoniae [6] = experiment: Antibacterial activity against Klebsiella pneumoniae 14-1 after 18 to 24 hrs; procedure, shortened: as §1
Pseudomonas aeruginosa [7] = experiment: Antibacterial activity against Pseudomonas aeruginosa 14-14 after 18 to 24 hrs; procedure, shortened: as §1
Pseudomonas aeruginosa [8] = experiment: Antibacterial activity against Pseudomonas aeruginosa 14-19 after 18 to 24 hrs; procedure, shortened: as §1
Klebsiella pneumoniae [9] = experiment: Antibacterial activity against Klebsiella pneumoniae 14-3 after 18 to 24 hrs; procedure, shortened: as §1
Staphylococcus aureus [10] = experiment: Antibacterial activity against methicillin-sensitive Staphylococcus aureus 14-4 after 18 to 24 hrs; procedure, shortened: as §1
Escherichia coli [11] = experiment: Antibacterial activity against ESBL-positive Escherichia coli 14-1 after 18 to 24 hrs; procedure, shortened: as §1
Klebsiella pneumoniae [12] = experiment: Antibacterial activity against ESBL-positive Klebsiella pneumoniae 14-19 after 18 to 24 hrs; procedure, shortened: as §1
Enterococcus faecium [13] = experiment: Antibacterial activity against Enterococcus faecium 14-2 after 18 to 24 hrs; procedure, shortened: as §1
[14] = test system: Staphylococcus epidermidis; experiment: Antibacterial activity against methicillin-resistant Staphylococcus epidermidis 14-37 after 18 to 24 hrs
Staphylococcus aureus [15] = experiment: Antibacterial activity against Staphylococcus aureus CMCC 26003 after 18 to 24 hrs; procedure, shortened: as §1
Escherichia coli [16] = experiment: Antibacterial activity against Escherichia coli 14-1 after 18 to 24 hrs; procedure, shortened: as §1
Staphylococcus aureus [17] = experiment: Antibacterial activity against methicillin-sensitive Staphylococcus aureus 14-3 after 18 to 24 hrs; procedure, shortened: as §1
Escherichia coli [18] = experiment: Antibacterial activity against Escherichia coli ATCC 25922 after 18 to 24 hrs; procedure, shortened: as §1
[19] = test system: Staphylococcus epidermidis; experiment: Antibacterial activity against methicillin-resistant Staphylococcus epidermidis 14-21 after 18 to 24 hrs
Enterococcus faecium [20] = experiment: Antibacterial activity against Enterococcus faecium 14-5 after 18 to 24 hrs; procedure, shortened: as §1
[21] = test system: Staphylococcus epidermidis; experiment: Antibacterial activity against methicillin-sensitive Staphylococcus epidermidis 14-2 after 18 to 24 hrs; procedure, shortened: as §1
Pseudomonas aeruginosa [22] = experiment: Antibacterial activity against Pseudomonas aeruginosa 14-16 after 18 to 24 hrs; procedure, shortened: as §1
Enterococcus faecium [23] = experiment: Antibacterial activity against Enterococcus faecium 14-6 after 18 to 24 hrs; procedure, shortened: as §1
Escherichia coli [24] = experiment: Antibacterial activity against Escherichia coli 14-2 after 18 to 24 hrs; procedure, shortened: as §1
Klebsiella pneumoniae [25] = experiment: Antibacterial activity against ESBL-positive Klebsiella pneumoniae 14-18 after 18 to 24 hrs; procedure, shortened: as §1
[26] = test system: Staphylococcus epidermidis; experiment: Antibacterial activity against methicillin-resistant Staphylococcus epidermidis 14-39 after 18 to 24 hrs
Staphylococcus aureus [27] = experiment: Antibacterial activity against methicillin-sensitive Staphylococcus aureus 14-1 after 18 to 24 hrs; procedure, shortened: as §1
Streptococcus pneumoniae = experiment: Antibacterial activity against Streptococcus pneumoniae ATCC 19615 after 18 to 24 hrs; procedure, shortened: as §1
Klebsiella pneumoniae [28] = experiment: Antibacterial activity against ESBL-positive Klebsiella pneumoniae 14-17 after 18 to 24 hrs; procedure, shortened: as §1
Staphylococcus aureus [29] = experiment: Antibacterial activity against methicillin-sensitive Staphylococcus aureus 14-2 after 18 to 24 hrs; procedure, shortened: as §1
Staphylococcus aureus [30] = experiment: Antibacterial activity against methicillin-resistant Staphylococcus aureus 14-5 after 18 to 24 hrs
Pseudomonas aeruginosa [31] = experiment: Antibacterial activity against Pseudomonas aeruginosa 14-15 after 18 to 24 hrs; procedure, shortened: as §1
Staphylococcus aureus [32] = experiment: Antibacterial activity against methicillin-resistant Staphylococcus aureus 14-4 after 18 to 24 hrs
Enterococcus faecium [33] = experiment: Antibacterial activity against Enterococcus faecium 14-1 after 18 to 24 hrs; procedure, shortened: as §1
[34] = test system: Mycobacterium tuberculosis; experiment: Antimycobacterial activity against Mycobacterium tuberculosis H37Rv ATCC 27294 by alamar blue assay
Procedure, shortened: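 Microplate Alamar Blue Assay; MIC is the lowest concentration giving ≥90% reduction in fluorescence relative to the mean of replicate bacterium-only controls. MDR strain 6133 is resistant to isoniazid and rifampicin.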

Enterococcus faecalis [35] = experiment: Antibacterial activity against Enterococcus faecalis 14-2 after 18 to 24 hrs; procedure, shortened: as §1
Pseudomonas aeruginosa [36] = experiment: Antibacterial activity against Pseudomonas aeruginosa 14-9 after 18 to 24 hrs; procedure, shortened: as §1
Escherichia coli [37] = experiment: Antibacterial activity against ESBL-positive Escherichia coli 14-2 after 18 to 24 hrs; procedure, shortened: as §1

| Structure (SMILES) | MIC (Enterococcus faecalis [1]) [µg/mL] | MIC (Klebsiella pneumoniae [2]) [µg/mL] | MIC (Klebsiella pneumoniae [3]) [µg/mL] | MIC (Pseudomonas aeruginosa [4]) [µg/mL] | MIC [5] [µg/mL] | MIC (Klebsiella pneumoniae [6]) [µg/mL] | MIC (Pseudomonas aeruginosa [7]) [µg/mL] | MIC (Pseudomonas aeruginosa [8]) [µg/mL] | MIC (Klebsiella pneumoniae [9]) [µg/mL] | MIC (Staphylococcus aureus [10]) [µg/mL] | MIC (Escherichia coli [11]) [µg/mL] | MIC (Klebsiella pneumoniae [12]) [µg/mL] | MIC (Enterococcus faecium [13]) [µg/mL] | MIC [14] [µg/mL] | MIC (Staphylococcus aureus [15]) [µg/mL] | MIC (Escherichia coli [16]) [µg/mL] | MIC (Staphylococcus aureus [17]) [µg/mL] | MIC (Escherichia coli [18]) [µg/mL] | MIC [19] [µg/mL] | MIC (Enterococcus faecium [20]) [µg/mL] | further results |
| --- | --- | --- | --- | --- | --- | --- | --- | --- | --- | --- | --- | --- | --- | --- | --- | --- | --- | --- | --- | --- | --- |
| CO/N=C1\CN(c2nc3c(cc2F)c(=O)c(C(=O)O)cn3[C@@H]2C[C@@H]2F)CC1(C)N (some centres undefined) | 128 (≈ 314 µM) | > 128 | > 128 | 8 (≈ 19.6 µM) | 32 (≈ 78.6 µM) | > 128 | 32 (≈ 78.6 µM) | 32 (≈ 78.6 µM) | > 128 | 0.5 (≈ 1.23 µM) | 32 (≈ 78.6 µM) | > 128 | > 128 | 32 (≈ 78.6 µM) | 0.25 (≈ 0.614 µM) | > 128 | 0.5 (≈ 1.23 µM) | 0.5 (≈ 1.23 µM) | 128 (≈ 314 µM) | > 128 | MIC [21]: > 128 µg/mL; MIC (Pseudomonas aeruginosa [22]): 32 µg/mL (≈ 78.6 µM); MIC (Enterococcus faecium [23]): > 128 µg/mL; MIC (Escherichia coli [24]): > 128 µg/mL; MIC (Klebsiella pneumoniae [25]): 32 µg/mL (≈ 78.6 µM); MIC [26]: 64 µg/mL (≈ 157 µM); MIC (Staphylococcus aureus [27]): 16 µg/mL (≈ 39.3 µM); MIC (Streptococcus pneumoniae): 0.25 µg/mL (≈ 0.614 µM); MIC (Klebsiella pneumoniae [28]): 16 µg/mL (≈ 39.3 µM); MIC (Staphylococcus aureus [29]): 0.5 µg/mL (≈ 1.23 µM); MIC (Staphylococcus aureus [30]): 128 µg/mL (≈ 314 µM); MIC (Pseudomonas aeruginosa [31]): 32 µg/mL (≈ 78.6 µM); MIC (Staphylococcus aureus [32]): 128 µg/mL (≈ 314 µM); MIC (Enterococcus faecium [33]): > 128 µg/mL; MIC90 [34]: 0.392 µg/mL (≈ 0.962 µM); MIC (Enterococcus faecalis [35]): 2 µg/mL (≈ 4.91 µM); MIC (Pseudomonas aeruginosa [36]): 16 µg/mL (≈ 39.3 µM); MIC (Escherichia coli [37]): > 128 µg/mL |
| CCO/N=C1\CN(c2nc3c(cc2F)c(=O)c(C(=O)O)cn3[C@@H]2C[C@@H]2F)CC1(C)N (some centres undefined) | 128 (≈ 304 µM) | > 128 | > 128 | 16 (≈ 38 µM) | 32 (≈ 75.9 µM) | 128 (≈ 304 µM) | 32 (≈ 75.9 µM) | 64 (≈ 152 µM) | 128 (≈ 304 µM) | 1 (≈ 2.37 µM) | 32 (≈ 75.9 µM) | 128 (≈ 304 µM) | > 128 | 32 (≈ 75.9 µM) | 0.25 (≈ 0.593 µM) | > 128 | 0.5 (≈ 1.19 µM) | 1 (≈ 2.37 µM) | 64 (≈ 152 µM) | > 128 | MIC [21]: > 128 µg/mL; MIC (Pseudomonas aeruginosa [22]): 32 µg/mL (≈ 75.9 µM); MIC (Enterococcus faecium [23]): > 128 µg/mL; MIC (Escherichia coli [24]): > 128 µg/mL; MIC (Klebsiella pneumoniae [25]): 32 µg/mL (≈ 75.9 µM); MIC [26]: 128 µg/mL (≈ 304 µM); MIC (Staphylococcus aureus [27]): 64 µg/mL (≈ 152 µM); MIC (Streptococcus pneumoniae): 0.25 µg/mL (≈ 0.593 µM); MIC (Klebsiella pneumoniae [28]): 32 µg/mL (≈ 75.9 µM); MIC (Staphylococcus aureus [29]): 0.25 µg/mL (≈ 0.593 µM); MIC (Staphylococcus aureus [30]): 128 µg/mL (≈ 304 µM); MIC (Pseudomonas aeruginosa [31]): 32 µg/mL (≈ 75.9 µM); MIC (Staphylococcus aureus [32]): 64 µg/mL (≈ 152 µM); MIC (Enterococcus faecium [33]): > 128 µg/mL; MIC90 [34]: 0.42 µg/mL (≈ 0.997 µM); MIC (Enterococcus faecalis [35]): 2 µg/mL (≈ 4.75 µM); MIC (Pseudomonas aeruginosa [36]): 16 µg/mL (≈ 38 µM); MIC (Escherichia coli [37]): > 128 µg/mL |
| CC1(N)CN(c2nc3c(cc2F)c(=O)c(C(=O)O)cn3[C@@H]2C[C@@H]2F)C/C1=N\OCc1ccccc1 (some centres undefined) | 128 (≈ 265 µM) | > 128 | > 128 | 32 (≈ 66.2 µM) | 32 (≈ 66.2 µM) | > 128 | 64 (≈ 132 µM) | 64 (≈ 132 µM) | > 128 | 1 (≈ 2.07 µM) | 64 (≈ 132 µM) | > 128 | > 128 | 128 (≈ 265 µM) | 0.03 (≈ 0.0621 µM) | > 128 | 0.5 (≈ 1.03 µM) | 2 (≈ 4.14 µM) | 64 (≈ 132 µM) | > 128 | MIC [21]: > 128 µg/mL; MIC (Pseudomonas aeruginosa [22]): 64 µg/mL (≈ 132 µM); MIC (Enterococcus faecium [23]): > 128 µg/mL; MIC (Escherichia coli [24]): > 128 µg/mL; MIC (Klebsiella pneumoniae [25]): 128 µg/mL (≈ 265 µM); MIC [26]: 64 µg/mL (≈ 132 µM); MIC (Staphylococcus aureus [27]): 16 µg/mL (≈ 33.1 µM); MIC (Streptococcus pneumoniae): 0.5 µg/mL (≈ 1.03 µM); MIC (Klebsiella pneumoniae [28]): 128 µg/mL (≈ 265 µM); MIC (Staphylococcus aureus [29]): 0.03 µg/mL (≈ 0.0621 µM); MIC (Staphylococcus aureus [30]): 64 µg/mL (≈ 132 µM); MIC (Pseudomonas aeruginosa [31]): 64 µg/mL (≈ 132 µM); MIC (Staphylococcus aureus [32]): 32 µg/mL (≈ 66.2 µM); MIC (Enterococcus faecium [33]): > 128 µg/mL; MIC90 [34]: 0.923 µg/mL (≈ 1.91 µM); MIC (Enterococcus faecalis [35]): 2 µg/mL (≈ 4.14 µM); MIC (Pseudomonas aeruginosa [36]): 64 µg/mL (≈ 132 µM); MIC (Escherichia coli [37]): > 128 µg/mL |

— ChEMBL document CHEMBL3632558, “Synthesis, antimycobacterial and antibacterial activity of l-[(1R,2S)-2-fluorocyclopropyl]naphthyridone derivatives containing an oxime-functionalized pyrrolidine moiety” (2015)
